We go through ten molecules from ChEMBL document CHEMBL1156158, “Praziquantel analogs with activity against juvenile Schistosoma mansoni” (Bioorg Med Chem Lett, 2010).

For one data set, the system named is Liver microsomes. The data set can be described thus: Metabolic stability in human liver microsomes at 1 uM after 120 mins by LC-MS/MS. Type of data set: ADME, Microsome. Conditions: 2 h. Summed up:
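Compound at 1 µM was incubated at 37 °C with 0.5 mg/mL microsomes. Reactions were started with an NADPH-regenerating system and stopped with ice-cold MeOH. Loss of parent compound over 120 min was followed by LC–MS/MS.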

Data set [1] concerns Schistosoma mansoni. The data set can be described thus: Antischistosomal activity in adult Schistosoma mansoni infected in mouse assessed as total worm reduction at 400 mg/kg, po after 28 days. It is filed as functional. The arrangement: scale not given: the % may be the effect or the level left. Summed up:
(§1)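 Mice were infected with about 80 cercariae on day 0. A single oral dose was given, dissolved or suspended in 3% ethanol/7% Tween 80 vehicle: groups of three mice on day 21 (juvenile) and groups of five on day 49 (adult). Mice were killed by CO₂ 28 days after treatment and dissected for total and female worm counts versus vehicle controls. Medians were compared by Kruskal–Wallis test.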

The subject of data set [2] is Schistosoma mansoni. The data set can be described thus: Antischistosomal activity against adult Schistosoma mansoni assessed as motility reduction at 10 ug/ml after 120 hrs. Set-up: scale not given: the % may be the effect or the level left. It is filed as functional. Summed up: (§2)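 Adult worms were recovered from infected mice by portal perfusion with warm DMEM containing 2 mM L-glutamine, penicillin/streptomycin, 20 mM Hepes and heparin. Host red cells were removed and the worms moved to DMEM with 10% FCS, glutamine and antibiotics. Compounds were added from 10 mg/mL DMSO stocks. At 120 h, motility disturbances and morphological changes were scored.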

Data set [3] deals with Schistosoma mansoni. The data set can be described thus: Antischistosomal activity against adult Schistosoma mansoni assessed as morphological changes at 10 ug/ml after 120 hrs. Type of data set: functional, organism-based. An outline of the steps:
as §2

The subject of data set [4] is Schistosoma mansoni. The data set can be described thus: Antischistosomal activity in adult Schistosoma mansoni infected in mouse assessed as female worm reduction at 400 mg/kg, po after 28 days. Type of data set: functional. The arrangement: scale not given: the % may be the effect or the level left. Summed up:
as §1

The test system of data set [5] is Schistosoma mansoni. The data set can be described thus: Antischistosomal activity in juvenile Schistosoma mansoni infected in mouse assessed as female worm reduction at 400 mg/kg, po after 28 days. It is filed as functional. The arrangement: scale not given: the % may be the effect or the level left. An outline of the steps:
as §1

The test system of data set [6] is Schistosoma mansoni. The data set can be described thus: Antischistosomal activity in juvenile Schistosoma mansoni infected in mouse assessed as total worm reduction at 400 mg/kg, po after 28 days. The arrangement: scale not given: the % may be the effect or the level left. It is filed as functional. Summed up:
as §1

Data set [7] deals with Schistosoma mansoni. The data set can be described thus: Antischistosomal activity against adult Schistosoma mansoni. Type of data set: functional, organism-based.
In data set [8] the test system is Schistosoma mansoni. The data set can be described thus: Antischistosomal activity in juvenile Schistosoma mansoni infected in mouse assessed as female worm reduction at 200 mg/kg, po after 28 days. Type of data set: functional. Set-up: scale not given: the % may be the effect or the level left. An outline of the steps: (§3)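 Mice infected with ca. 80 S. mansoni cercariae on day 0; single oral dose given on day 21 post-infection (juvenile stage) in 3% ethanol/7% Tween 80 vehicle, groups of three mice. Sacrificed by CO₂ 28 days post-treatment and dissected; total and female worm reduction rates versus vehicle controls, Kruskal–Wallis test comparing medians.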

The subject of data set [9] is Schistosoma mansoni. The data set can be described thus: Antischistosomal activity in juvenile Schistosoma mansoni infected in mouse assessed as total worm reduction at 200 mg/kg, po after 28 days. Type of data set: functional. Set-up: scale not given: the % may be the effect or the level left. An outline of the steps: as §3

≈ marks a conversion by molar mass, not a printed value. Calls of active or inactive are those of the source. No cut-off for these calls is given here.

Take `O=C(C1CCC(F)(F)CC1)N1CC(=O)N2CCc3ccccc3C2C1` (stereo not drawn): the Stability entry with Liver microsomes is listed as “Stable”. Also, the Activity in the data set with Schistosoma mansoni [1] is recorded as 40%; with Schistosoma mansoni [2] it was 25%; in the data set on Schistosoma mansoni [4], 39%; with Schistosoma mansoni [5], 44%; in the data set with Schistosoma mansoni [6], 38%. Also, the result in the data set with Schistosoma mansoni [3] was Active.

With `O=C(C1CCCCC1)N1CC(=O)N2CCc3ccccc3C2C1` (stereo not drawn) [PRAZIQUANTEL], the Activity is listed as 96% with Schistosoma mansoni [1]; 100% with Schistosoma mansoni [2]; 98% in the data set with Schistosoma mansoni [4]; 18% in the data set on Schistosoma mansoni [5]; 7% in the data set with Schistosoma mansoni [6]. Besides, the outcome in the data set with Schistosoma mansoni [3] was Active. The molecule further gave an IC50 in the data set with Schistosoma mansoni [7] of 0.37 µg/mL (≈ 1.18 µM).

With `O=C(N1CCOCC1)N1CC(=O)N2CCc3ccccc3C2C1` (stereo not drawn), the Activity in the data set on Schistosoma mansoni [1] was 0%; in the data set with Schistosoma mansoni [2], 0%; in the data set on Schistosoma mansoni [4] it was 0%; in the data set with Schistosoma mansoni [5], 22%; with Schistosoma mansoni [6], 14%. Further, the result in the data set with Schistosoma mansoni [3] was inactive.

`O=C1CN(C(=O)[C@H]2CC[C@]3(CC2)OO[C@]2(O3)C3CC4CC(C3)CC2C4)CC2c3ccccc3CCN12` (stereo partly drawn): the Activity in the data set with Schistosoma mansoni [1], in the data set on Schistosoma mansoni [2], in the data set on Schistosoma mansoni [4], with Schistosoma mansoni [5] and with Schistosoma mansoni [6] was 0% throughout. In the data set on Schistosoma mansoni [3], the outcome was inactive.

Regarding `O=C(N1CCNCC1)N1CC(=O)N2CCc3ccccc3C2C1` (stereo not drawn), the Activity in the data set on Schistosoma mansoni [1] is 0%; in the data set on Schistosoma mansoni [2], 0%; in the data set on Schistosoma mansoni [4] it was 0%; in the data set with Schistosoma mansoni [5] it was 23%; in the data set with Schistosoma mansoni [6] it was 25%. Also, the outcome in the data set on Schistosoma mansoni [3] was inactive.

For `O=C1CCC(C(=O)N2CC(=O)N3CCc4ccccc4C3C2)CC1` (racemic), the Activity is reported as 79% with Schistosoma mansoni [1]; 0% in the data set with Schistosoma mansoni [2]; 81% in the data set on Schistosoma mansoni [4]; 41% with Schistosoma mansoni [5]; 25% in the data set with Schistosoma mansoni [6]. In addition, the outcome in the data set on Schistosoma mansoni [3] was Active.

As for `O=C1CN(C(=O)[C@H]2CC[C@]3(CC2)OO[C@]2(O3)C3CC4CC(C3)CC2C4)CCN1`, the Activity with Schistosoma mansoni [8] is on record as 85%; in the data set on Schistosoma mansoni [1], 1%; with Schistosoma mansoni [2] it was 0%; in the data set with Schistosoma mansoni [4], 13%; in the data set on Schistosoma mansoni [9] it was 85%. Further, the outcome in the data set on Schistosoma mansoni [3] was inactive.

On to `O=C(N1CCCCC1)N1CC(=O)N2CCc3ccccc3C2C1` (stereo not drawn), for which the Activity in the data set on Schistosoma mansoni [1] is 1%; in the data set on Schistosoma mansoni [2] it was 38%; in the data set with Schistosoma mansoni [4] it was 9%; in the data set on Schistosoma mansoni [5], 34%; with Schistosoma mansoni [6], 27%. In the data set on Schistosoma mansoni [3], the result was Active.

Regarding `O=C1CN(C(=O)C23CC4CC(CC(C4)C2)C3)CC2c3ccccc3CCN12` (stereo not drawn), the Activity was 0% in the data set on Schistosoma mansoni [1]; 0% in the data set with Schistosoma mansoni [2]; 0% with Schistosoma mansoni [4]; 56% in the data set on Schistosoma mansoni [5]; 42% in the data set on Schistosoma mansoni [6]. Moreover, the result with Schistosoma mansoni [3] was inactive.

As for `O=C(N1CCC(F)(F)CC1)N1CC(=O)N2CCc3ccccc3C2C1` (stereo not drawn), in the data set on Liver microsomes, the Stability entry is “Stable”. The Activity in the data set on Schistosoma mansoni [1] came out at 12%; in the data set with Schistosoma mansoni [2], 0%; in the data set on Schistosoma mansoni [4], 0%; with Schistosoma mansoni [5], 38%; in the data set on Schistosoma mansoni [6], 38%. The result with Schistosoma mansoni [3] was inactive.
